Laboratory results taken from ChEMBL document CHEMBL1153096, “Properly substituted 1,4-dioxane nucleus favours the selective M3 muscarinic receptor activation” (Bioorg Med Chem, 2009).
Calls of active or inactive are those of the source. No cut-off for these calls is given here.

Key:
[1] = biological target: Muscarinic acetylcholine receptor M3 (Homo sapiens, UniProt P20309); experiment: Displacement of [3H]NMS from human muscarinic M3 receptor expressed in CHO cells by microplate scintillation counting; format: cell-based
Chain of Muscarinic acetylcholine receptor M3 (P20309 whole entry): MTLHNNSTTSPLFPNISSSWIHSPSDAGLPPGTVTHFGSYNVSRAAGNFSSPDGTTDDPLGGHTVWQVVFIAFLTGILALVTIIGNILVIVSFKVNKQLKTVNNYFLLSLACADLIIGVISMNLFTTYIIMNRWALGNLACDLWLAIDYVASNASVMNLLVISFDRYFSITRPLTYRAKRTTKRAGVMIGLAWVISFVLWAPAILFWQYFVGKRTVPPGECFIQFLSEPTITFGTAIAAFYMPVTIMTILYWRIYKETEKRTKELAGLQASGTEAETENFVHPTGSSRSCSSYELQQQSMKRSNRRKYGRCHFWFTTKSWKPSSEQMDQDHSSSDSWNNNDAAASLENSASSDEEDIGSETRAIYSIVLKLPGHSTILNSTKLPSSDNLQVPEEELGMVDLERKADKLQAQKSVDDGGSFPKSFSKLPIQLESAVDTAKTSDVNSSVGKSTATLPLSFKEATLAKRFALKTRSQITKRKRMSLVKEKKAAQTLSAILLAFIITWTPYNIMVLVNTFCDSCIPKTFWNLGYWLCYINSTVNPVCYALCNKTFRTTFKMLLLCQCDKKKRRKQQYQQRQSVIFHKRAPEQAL

[2] = Agonist activity at muscarinic M4 receptor in guinea pig lung assessed as inhibition of electrically-stimulated muscle contraction; format: functional, Cavia porcellus
[3] = biological target: T1, Muscarinic acetylcholine receptor M4 (Homo sapiens, UniProt P08173); experiment: Displacement of [3H]NMS from human muscarinic M4 receptor expressed in CHO cells by microplate scintillation counting; format: cell-based
T1 sequence (P08173 whole entry): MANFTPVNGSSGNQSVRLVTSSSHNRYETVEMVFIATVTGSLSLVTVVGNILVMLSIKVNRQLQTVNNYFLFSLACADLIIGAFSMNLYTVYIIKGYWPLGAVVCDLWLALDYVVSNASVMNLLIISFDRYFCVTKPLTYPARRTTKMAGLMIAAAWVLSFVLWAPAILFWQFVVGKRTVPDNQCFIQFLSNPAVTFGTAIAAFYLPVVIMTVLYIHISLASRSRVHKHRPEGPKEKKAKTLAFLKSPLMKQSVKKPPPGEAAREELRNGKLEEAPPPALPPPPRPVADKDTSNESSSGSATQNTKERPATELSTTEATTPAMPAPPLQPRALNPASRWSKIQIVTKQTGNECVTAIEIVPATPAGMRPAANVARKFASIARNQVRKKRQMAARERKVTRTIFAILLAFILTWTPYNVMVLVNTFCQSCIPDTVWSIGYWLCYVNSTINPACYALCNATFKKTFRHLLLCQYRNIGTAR

[4] = Agonist activity at muscarinic M2 receptor in guinea pig atrium assessed as inhibition of electrically-stimulated muscle contraction; format: functional, Cavia porcellus, Cardiac atrium
[5] = biological target: T2, Muscarinic acetylcholine receptor M5 (Homo sapiens, UniProt P08912); experiment: Displacement of [3H]NMS from human muscarinic M5 receptor expressed in CHO cells by microplate scintillation counting; format: cell-based
T2 sequence (P08912 whole entry): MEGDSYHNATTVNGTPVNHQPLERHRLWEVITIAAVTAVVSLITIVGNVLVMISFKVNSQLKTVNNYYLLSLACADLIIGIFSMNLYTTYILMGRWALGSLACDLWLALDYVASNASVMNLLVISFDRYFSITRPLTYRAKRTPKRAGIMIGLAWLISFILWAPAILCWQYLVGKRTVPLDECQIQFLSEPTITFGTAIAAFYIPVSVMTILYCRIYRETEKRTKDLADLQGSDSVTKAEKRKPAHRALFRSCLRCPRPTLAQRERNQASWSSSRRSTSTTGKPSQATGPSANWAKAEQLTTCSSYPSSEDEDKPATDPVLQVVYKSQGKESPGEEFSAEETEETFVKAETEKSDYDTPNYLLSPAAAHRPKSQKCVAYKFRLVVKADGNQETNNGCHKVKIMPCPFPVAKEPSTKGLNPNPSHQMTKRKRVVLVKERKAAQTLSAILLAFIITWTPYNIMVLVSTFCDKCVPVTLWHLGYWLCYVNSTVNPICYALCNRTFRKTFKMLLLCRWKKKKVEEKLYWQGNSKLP

Cavia porcellus [6] = organism: Cavia porcellus; experiment: Intrinsic activity at muscarinic M2 receptor in guinea pig atrium assessed as inhibition of electrically-stimulated muscle contraction relative to bathanecol; format: tissue-based; conditions: Cardiac atrium
Cavia porcellus [7] = organism: Cavia porcellus; experiment: Selectivity ratio of pD2 for guinea pig muscarinic M3 receptor to pD2 for guinea pig muscarinic M4 receptor
Oryctolagus cuniculus [8] = organism: Oryctolagus cuniculus; experiment: Antagonist activity at muscarinic M1 receptor in New Zealand White rabbit vas deferens assessed as effect on muscle contraction up to 30 uM; format: functional, tissue-based
[9] = biological target: T3, Muscarinic acetylcholine receptor M1 (Homo sapiens, UniProt P11229); experiment: Displacement of [3H]NMS from human muscarinic M1 receptor expressed in CHO cells by microplate scintillation counting; format: cell-based
T3 sequence (P11229 whole entry): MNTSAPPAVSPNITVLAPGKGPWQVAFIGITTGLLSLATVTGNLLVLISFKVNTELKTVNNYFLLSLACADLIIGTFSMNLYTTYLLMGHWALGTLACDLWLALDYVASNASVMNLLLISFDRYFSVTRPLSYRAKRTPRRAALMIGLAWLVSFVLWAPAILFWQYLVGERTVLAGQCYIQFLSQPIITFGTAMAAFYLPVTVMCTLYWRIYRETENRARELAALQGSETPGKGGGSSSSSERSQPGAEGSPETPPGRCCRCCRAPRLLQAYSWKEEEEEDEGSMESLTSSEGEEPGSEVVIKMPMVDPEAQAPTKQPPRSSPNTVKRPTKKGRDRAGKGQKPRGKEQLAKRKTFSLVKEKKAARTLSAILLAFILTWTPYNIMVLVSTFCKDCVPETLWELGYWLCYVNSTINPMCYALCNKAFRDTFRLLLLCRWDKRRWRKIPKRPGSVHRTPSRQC

[10] = biological target: T4, Muscarinic acetylcholine receptor M2 (Homo sapiens, UniProt P08172); experiment: Displacement of [3H]NMS from human muscarinic M2 receptor expressed in CHO cells by microplate scintillation counting; format: cell-based
T4 sequence (P08172 whole entry): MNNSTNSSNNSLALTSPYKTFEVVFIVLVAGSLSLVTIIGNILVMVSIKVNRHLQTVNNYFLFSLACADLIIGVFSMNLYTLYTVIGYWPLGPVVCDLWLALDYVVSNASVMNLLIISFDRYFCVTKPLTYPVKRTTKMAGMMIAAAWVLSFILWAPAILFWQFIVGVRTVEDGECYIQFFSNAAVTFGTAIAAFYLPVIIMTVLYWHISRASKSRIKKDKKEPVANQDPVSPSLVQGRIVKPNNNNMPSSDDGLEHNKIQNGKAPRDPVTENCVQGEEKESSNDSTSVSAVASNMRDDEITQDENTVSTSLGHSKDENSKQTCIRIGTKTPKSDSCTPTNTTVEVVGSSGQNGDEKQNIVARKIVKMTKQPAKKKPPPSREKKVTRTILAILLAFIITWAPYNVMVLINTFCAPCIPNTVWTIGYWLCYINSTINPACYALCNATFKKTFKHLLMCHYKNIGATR

Cavia porcellus [11] = organism: Cavia porcellus; experiment: Intrinsic activity at muscarinic M4 receptor in guinea pig lung assessed as inhibition of electrically-stimulated muscle contraction relative to bathanecol
How it was run: (§1)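 Male guinea pig peripheral lung strips (15 × 2 × 2 mm) from lower lobe, 0.3 g resting tension, 37 °C, Krebs-Henseleit with carbogen; 45 min equilibration, isometric contractions. Cumulative agonist concentration-response curves; pD2 by linear regression; intrinsic activity relative to bethanechol maximum; means ± SEM of four to six experiments.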

[12] = Selectivity ratio of pD2 for guinea pig muscarinic M3 receptor to pD2 for rabbit M1 receptor
Cavia porcellus [13] = organism: Cavia porcellus; experiment: Selectivity ratio of pD2 for guinea pig muscarinic M3 receptor to pD2 for guinea pig muscarinic M2 receptor
[14] = biological target: Muscarinic acetylcholine receptor M3 (Cavia porcellus) (UniProt Q8VH26); experiment: Agonist activity at muscarinic M3 receptor in guinea pig ileum assessed as inhibition of electrically-stimulated muscle contraction; format: functional, tissue-based
Chain of Muscarinic acetylcholine receptor M3 (Cavia porcellus) (Q8VH26 1-587): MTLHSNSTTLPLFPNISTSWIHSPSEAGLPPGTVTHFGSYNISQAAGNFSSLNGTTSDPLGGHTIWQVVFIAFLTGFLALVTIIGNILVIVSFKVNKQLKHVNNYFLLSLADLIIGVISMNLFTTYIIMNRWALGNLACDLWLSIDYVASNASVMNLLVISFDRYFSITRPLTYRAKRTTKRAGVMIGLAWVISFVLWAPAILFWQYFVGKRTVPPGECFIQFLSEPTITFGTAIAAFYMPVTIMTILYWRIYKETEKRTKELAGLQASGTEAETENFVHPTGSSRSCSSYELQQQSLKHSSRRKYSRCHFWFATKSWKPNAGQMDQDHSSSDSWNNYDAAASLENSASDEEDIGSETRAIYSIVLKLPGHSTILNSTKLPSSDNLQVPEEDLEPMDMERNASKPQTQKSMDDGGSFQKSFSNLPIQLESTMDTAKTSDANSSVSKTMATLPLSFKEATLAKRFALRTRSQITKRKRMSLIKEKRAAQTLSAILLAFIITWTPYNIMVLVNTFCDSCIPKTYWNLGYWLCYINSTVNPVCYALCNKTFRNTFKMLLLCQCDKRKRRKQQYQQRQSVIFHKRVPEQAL
How it was run: as §1, with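 “(250-350 g, fasted 24 h) ileal segments 2-3 cm, 1.0” for “peripheral lung strips (15 × 2 × 2 mm) from lower lobe, 0.3”, “g” for “g resting”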

[15] = biological target: Muscarinic acetylcholine receptor M3 (Cavia porcellus) (UniProt Q8VH26); experiment: Intrinsic activity at muscarinic M3 receptor in guinea pig ileum assessed as inhibition of electrically-stimulated muscle contraction relative to bathanecol; format: tissue-based
How it was run: as §1, with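 “(250-350 g, fasted 24 h) ileal segments 2-3 cm, 1.0” for “peripheral lung strips (15 × 2 × 2 mm) from lower lobe, 0.3”, “g” for “g resting”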

Oryctolagus cuniculus [16] = organism: Oryctolagus cuniculus; experiment: Agonist activity at muscarinic M1 receptor in New Zealand White rabbit vas deferens assessed as inhibition of electrically-stimulated muscle contraction; format: functional
How it was run: (§2)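 Prostatic portion of male-free-listed New Zealand white rabbit (3.0-3.5 kg, fasted 24 h) vas deferens in modified Krebs, 31 °C, 95% O2-5% CO2; 45 min stabilisation, field stimulation 2 Hz, 5 ms, 5 V; isometric recording. Cumulative concentration-response curves; pD2 by linear regression; intrinsic activity as fraction of McN-A-343 maximum; means ± SEM of four to six experiments.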

[17] = Antagonist activity at muscarinic M4 receptor in guinea pig lung assessed as effect on muscle contraction; format: functional, Cavia porcellus
[18] = Antagonist activity at muscarinic M1 receptor in New Zealand White rabbit vas deferens assessed as effect on muscle contraction; format: functional, Oryctolagus cuniculus
Cavia porcellus [19] = organism: Cavia porcellus; experiment: Antagonist activity at muscarinic M4 receptor in guinea pig lung assessed as effect on muscle contraction up to 10 uM; format: functional
Oryctolagus cuniculus [20] = organism: Oryctolagus cuniculus; experiment: Intrinsic activity at muscarinic M1 receptor in New Zealand White rabbit vas deferens assessed as inhibition of electrically-stimulated muscle contraction relative to McN-A-343; format: tissue-based; how it was run: as §2

Structure (SMILES) | Ki [1] [µM] | pD2 [2] | Ki [3] [µM] | pD2 [4] | Ki [5] [µM] | Intrinsic activity (Cavia porcellus [6]) | Selectivity ratio (Cavia porcellus [7]) | pKb (Oryctolagus cuniculus [8]) | Ki [9] [µM] | Ki [10] [µM] | Intrinsic activity (Cavia porcellus [11]) | Selectivity ratio [12] | Selectivity ratio (Cavia porcellus [13]) | pD2 [14] | Intrinsic activity [15] | pD2 (Oryctolagus cuniculus [16]) | pKb [17] | pKb [18] | pKb (Cavia porcellus [19]) | Intrinsic activity (Oryctolagus cuniculus [20])
CC1(C)COC[C@@H](C[N+](C)(C)C)O1.[I-] | 21.4 | 4.85 | 44.7 | 5.03 | 28.2 | 0.73 | 123 | inactive | 47.9 | 18.2 | 0.18 | > 275 | 81 | 6.94 | 1.16 | inactive | – | – | – | –
C[C@H]1OC[C@@H](C[N+](C)(C)C)OC1(C)C.[I-] (relative stereo) | 16.2 | – | 25.7 | – | 32.4 | – | – | inactive | 20 | 27.5 | 0 | – | – | 5.25 | 0.47 | inactive | 5.15 | – | – | –
C[C@@H]1O[C@H](C[N+](C)(C)C)COC1(C)C.[I-] (relative stereo) | 32.4 | – | 57.5 | 4.92 | 52.5 | 0.33 | – | – | 67.6 | 60.3 | – | – | – | 5.12 | 0.47 | – | – | 4.61 | inactive | 0
